Twelve molecules from ChEMBL document CHEMBL1938300 (Bioorg Med Chem, 2011) can be followed below.

For data set [1], the system named is Rattus norvegicus. Briefly: AUC in Sprague-Dawley rat at 1 mg/kg, iv by HPLC. Also noted: dose 1 mg/kg, route intravenous. The note with it: in vivo. The class given is ADME, organism-based, Plasma.
In data set [2] the test system is Rattus norvegicus. Briefly: AUC in Sprague-Dawley rat at 5 mg/kg, po by HPLC. Also noted: dose 5 mg/kg, route oral. The note with it: in vivo. Type of data set: ADME, organism-based, Plasma.
A short description of data set [3]: Volume of distribution in Sprague-Dawley rat by HPLC. The class given is ADME, organism-based. The note with it: in vivo. A digest of the protocol:
(§1)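 Rat IV pharmacokinetics: male Sprague-Dawley, n=3, 1 mg/kg tail-vein dose in 3% DMSO/30% Solutol/67% PBS; plasma over 0.083–6 h quantified by HPLC-MS/MS; parameters estimated per rat by non-compartmental analysis.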

Data set [4] in a line: Clearance in Sprague-Dawley rat by HPLC. As to conditions: in vivo. Type of data set: ADME, organism-based. In short, it runs like this:
as §1

Data set [5] in a line: Half life in Sprague-Dawley rat liver microsomes. Type of data set: ADME, Microsome.
A short description of data set [6]: Solubility of the compound at pH 7.4. The class given is physicochemical. The note with it: buffer.
A short description of data set [7]: Oral bioavailability Sprague-Dawley rat at 5 mg/kg by HPLC. Type of data set: ADME, organism-based. The note with it: in vivo. In short, it runs like this: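 Male Sprague-Dawley rats (n=3/group) given 1 mg/kg IV (DMSO/Solutol/PBS) or, after overnight fast, 5 mg/kg oral gavage in PEG400; plasma by HPLC-MS/MS; F% = dose-normalised oral AUC0-∞ divided by IV AUC0-∞, times 100.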

Data set [8] can be described thus: Solubility of the compound. Type of data set: physicochemical.

In brackets after ≈: the same amount, converted by molar mass. A value given as a limit tells only on which side of the number the result lay.

Consider `CNC(=O)c1cccc(F)c1Nc1nc(Nc2ccc3c(c2)NC(=O)CCC3(C)C)ncc1Cl`, for which the AUC was 1060 ng·h/mL with Rattus norvegicus [1] and 46 ng·h/mL in the data set with Rattus norvegicus [2]. Besides, in data set [3], the Vd was 0.5 L/kg. The molecule also displayed a clearance in data set [4] of 16 mL/min/kg. The half-life in data set [5] stood at 15 min. In addition, the solubility in data set [6] and in data set [8] was 21 µg/mL (≈ 43.5 µM) each time. For the same molecule, the bioavailability in data set [7] worked out at 1%.

For `CCN1C(=O)CCC(C)(C)c2ccc(Nc3ncc(Cl)c(Nc4c(F)cccc4C(=O)NC)n3)cc21`, the bioavailability in data set [7] is 0%.

Take `CNC(=O)c1cccc(F)c1Nc1nc(Nc2ccc3c(c2)NC(=O)[C@H](NC(=O)N2CCCC2)CC3(C)C)ncc1Cl`: the AUC in the data set with Rattus norvegicus [1] is 3460 ng·h/mL; with Rattus norvegicus [2], 5850 ng·h/mL. This molecule also registered a Vd in data set [3] of 0.6 L/kg. This molecule returned a clearance in data set [4] of 5 mL/min/kg. The molecule also registered a half-life in data set [5] of 21 min. For the same molecule, in data set [6], the solubility stood at 26 µg/mL (≈ 43.7 µM). The molecule further had a bioavailability in data set [7] of 34%.

In the case of `CNC(=O)c1cccc(F)c1Nc1nc(Nc2ccc3c(c2)NC(=O)[C@@H](NC(=O)N2CCCC2)CC3(C)C)ncc1Cl`, the area under the curve (AUC) in the data set on Rattus norvegicus [1] worked out at 3190 ng·h/mL; in the data set on Rattus norvegicus [2] it was 5550 ng·h/mL. In data set [3], this molecule gave a Vd of 0.6 L/kg. Also, in data set [4], the clearance was 5 mL/min/kg. In data set [7], this molecule gave a bioavailability of 35%.

Consider `CNC(=O)c1cccc(F)c1Nc1nc(Nc2ccc3c(c2)NC(=O)C(NC(=O)C(F)(F)F)CC3(C)C)ncc1Cl.O=C(O)C(F)(F)F` (racemic), for which the AUC in the data set on Rattus norvegicus [1] amounted to 1310 ng·h/mL; with Rattus norvegicus [2] it was 606 ng·h/mL. In addition, in data set [3], the Vd was determined as 1.2 L/kg. Moreover, the clearance in data set [4] was found to be 16 mL/min/kg. The molecule also registered a bioavailability in data set [7] of 9%. This molecule also showed a solubility in data set [8] of 8 µg/mL.

In the data set on Rattus norvegicus [1], `CNC(=O)c1cccc(F)c1Nc1nc(Nc2ccc3c(c2)NC(=O)C(N)CC3(C)C)ncc1Cl` (racemic) showed an AUC of 787 ng·h/mL. The same molecule registered a Vd in data set [3] of 4.6 L/kg. Moreover, the solubility in data set [8] is over 120 µg/mL.

Consider `CNC(=O)c1cccc(F)c1Nc1nc(Nc2ccc3c(c2)NC(=O)C(NC(=O)CN(C)C)CC3(C)C)ncc1Cl.O=C(O)C(F)(F)F` (racemic), for which the AUC was 825 ng·h/mL in the data set on Rattus norvegicus [1] and 61 ng·h/mL in the data set with Rattus norvegicus [2]. Also, the Vd in data set [3] amounted to 3 L/kg. The molecule further showed a clearance in data set [4] of 32 mL/min/kg. Further, the bioavailability in data set [7] is 1%.

Consider `CNC(=O)c1cccc(F)c1Nc1nc(Nc2ccc3c(c2)NC(=O)C(NC(C)=O)CC3(C)C)ncc1Cl.O=C(O)C(F)(F)F` (racemic), for which the area under the curve (AUC) is 654 ng·h/mL in the data set with Rattus norvegicus [1] and 48 ng·h/mL with Rattus norvegicus [2]. This molecule also came in with a Vd in data set [3] of 2 L/kg. The molecule also gave a clearance in data set [4] of 33 mL/min/kg. Besides, the bioavailability in data set [7] was found to be 2%.

On to `CNC(=O)c1cccc(F)c1Nc1nc(Nc2ccc3c(c2)NC(=O)C(NC(=O)COC)CC3(C)C)ncc1Cl.O=C(O)C(F)(F)F` (racemic), for which the AUC in the data set with Rattus norvegicus [1] was determined as 846 ng·h/mL; in the data set with Rattus norvegicus [2] it was 497 ng·h/mL. Further, the Vd in data set [3] turned out to be 1.3 L/kg. Besides, the clearance in data set [4] was determined as 20 mL/min/kg. In data set [7], the bioavailability turned out to be 12%.

With `CNC(=O)c1cccc(F)c1Nc1nc(Nc2ccc3c(c2)NC(=O)C(NC(=O)OC)CC3(C)C)ncc1Cl.O=C(O)C(F)(F)F` (racemic), the AUC was found to be 1200 ng·h/mL with Rattus norvegicus [1] and 987 ng·h/mL in the data set with Rattus norvegicus [2]. This molecule returned a Vd in data set [3] of 1 L/kg. In data set [4], this molecule showed a clearance of 15 mL/min/kg. Also, the bioavailability in data set [7] worked out at 16%.

Take `CNC(=O)c1cccc(F)c1Nc1nc(Nc2ccc3c(c2)NC(=O)C(NC(=O)N2CCCC2)CC3(C)C)ncc1Cl.O=C(O)C(F)(F)F` (racemic; form 1): the AUC in the data set with Rattus norvegicus [1] turned out to be 3420 ng·h/mL; in the data set with Rattus norvegicus [2], 2630 ng·h/mL. Further, in data set [3], the Vd is 0.8 L/kg. Also, the clearance in data set [4] turned out to be 6 mL/min/kg. In data set [7], this molecule gave a bioavailability of 15%.

As to `CNC(=O)c1cccc(F)c1Nc1nc(Nc2ccc3c(c2)NC(=O)C(NC(=O)N2CCCC2)CC3(C)C)ncc1Cl` (racemic; form 2), the AUC in the data set with Rattus norvegicus [1] was 2330 ng·h/mL; with Rattus norvegicus [2], 4660 ng·h/mL. The molecule also displayed a Vd in data set [3] of 0.8 L/kg. This molecule showed a clearance in data set [4] of 8 mL/min/kg. In data set [7], the bioavailability came to 40%.
